Measured values reported in ChEMBL document CHEMBL1121779, “Thiophene systems. 5. Thieno[3,4-b][1,5]benzoxazepines, thieno[3,4-b][1,5]benzothiazepines, and thieno[3,4-b][1,4]benzodiazepines as potential central nervous system agents” (1981).
Calls of active or inactive are those of the source. No cut-off for these calls is given here.

How the values were obtained:
Mus musculus [1] = experiment: Inhibition of tetrabenazine induced depression in mice was following p.o. administration; Inactive.; assay type: functional, organism-based
Mus musculus [2] = experiment: Compound was tested for the neuroleptic activity as measured by it's antagonism of d-amphetamine induced lethality in grouped mice(GAL) when administered perorally; Inactive; assay type: functional, organism-based
Rattus norvegicus [3] = experiment: Reduction in motor activity in rats following p.o. administration.; assay type: functional
Summary of the method: (§1)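 Rats in groups of five given graded oral doses. Locomotor activity counted per rat over 5 min at the time of peak effect, which was set earlier with a selected dose. MDD50 is the dose giving 50% reduction versus controls, taken from linear regression.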

Mus musculus [4] = experiment: Compound was tested for the neuroleptic activity as measured by it's antagonism of d-amphetamine induced lethality in grouped mice(GAL) when administered perorally; 1.6-3.8; assay type: functional; conditions: po
Mus musculus [5] = experiment: Minimum effective dose causing antagonism of tetrabenazine induced depression in mice was determined when administered perorally; assay type: functional; conditions: po, read-out: MED
Mus musculus [6] = experiment: Compound was tested for the neuroleptic activity as measured by it's antagonism of d-amphetamine induced lethality in grouped mice(GAL) when administered perorally; 3.2-5.5; assay type: functional; conditions: po
Mus musculus [7] = experiment: Compound was tested for the neuroleptic activity as measured by it's antagonism of d-amphetamine induced lethality in grouped mice(GAL) when administered perorally; 0.1-0.6; assay type: functional; conditions: po
Mus musculus [8] = experiment: Minimum effective dose causing antagonism of tetrabenazine induced depression in mice was determined when administered perorally; Inactive at 25 mg/kg; assay type: functional, organism-based; set-up: dose 25 mg/kg
Mus musculus [9] = experiment: Compound was tested for the neuroleptic activity as measured by it's antagonism of d-amphetamine induced lethality in grouped mice(GAL) when administered perorally; assay type: functional; conditions: po
Mus musculus [10] = experiment: Minimum effective dose causing antagonism of tetrabenazine induced depression in mice was determined when administered perorally; Inactive at 20 mg/kg; assay type: functional, organism-based; set-up: dose 20 mg/kg
Mus musculus [11] = experiment: Compound was tested for the neuroleptic activity as measured by it''s antagonism of d-amphetamine induced lethality in grouped mice(GAL) when administered perorally; Inactive at 20 mg/kg; assay type: functional, organism-based; set-up: dose 20 mg/kg
Rattus norvegicus [12] = experiment: Dose causing 50% reduction of motor activity in rats was measured when administered perorally; Inactive at 50 mg/kg; assay type: functional, organism-based; set-up: dose 50 mg/kg; summary of the method: as §1
Mus musculus [13] = experiment: Compound was tested for the neuroleptic activity as measured by it's antagonism of d-amphetamine induced lethality in grouped mice(GAL) when administered perorally; Inactive at 20 mg/kg; assay type: functional, organism-based; set-up: dose 20 mg/kg
Mus musculus [14] = experiment: Compound was tested for the neuroleptic activity as measured by it's antagonism of d-amphetamine induced lethality in grouped mice(GAL) when administered perorally; 1.1-2.5; assay type: functional; conditions: po
Mus musculus [15] = experiment: Compound was tested for the neuroleptic activity as measured by it's antagonism of d-amphetamine induced lethality in grouped mice(GAL) when administered perorally; 0.09-0.24; assay type: functional; conditions: po
Mus musculus [16] = experiment: Compound was tested for the neuroleptic activity as measured by it's antagonism of d-amphetamine induced lethality in grouped mice(GAL) when administered perorally; 1.4-3.1; assay type: functional; conditions: po
Mus musculus [17] = experiment: Compound was tested for the neuroleptic activity as measured by it's antagonism of d-amphetamine induced lethality in grouped mice(GAL) when administered perorally; 5.1-9; assay type: functional; conditions: po
Mus musculus [18] = experiment: Minimum effective dose causing antagonism of tetrabenazine induced depression in mice was determined when administered perorally; Inactive; assay type: functional, organism-based
Mus musculus [19] = experiment: Compound was tested for the neuroleptic activity as measured by it's antagonism of d-amphetamine induced lethality in grouped mice(GAL) when administered perorally; 2.5-3.9; assay type: functional; conditions: po
Mus musculus [20] = experiment: Compound was tested for the neuroleptic activity as measured by it's antagonism of d-amphetamine induced lethality in grouped mice(GAL) when administered perorally; 9-33; assay type: functional; conditions: po
Mus musculus [21] = experiment: Compound was tested for the neuroleptic activity as measured by it's antagonism of d-amphetamine induced lethality in grouped mice(GAL) when administered perorally; 1-15; assay type: functional; conditions: po
Mus musculus [22] = experiment: Compound was tested for the neuroleptic activity as measured by it's antagonism of d-amphetamine induced lethality in grouped mice(GAL) when administered perorally; 1.1-1.9; assay type: functional; conditions: po
Mus musculus [23] = experiment: Compound was tested for the neuroleptic activity as measured by it's antagonism of d-amphetamine induced lethality in grouped mice(GAL) when administered perorally; 0.4-3.1; assay type: functional; conditions: po
Mus musculus [24] = experiment: Compound was tested for the neuroleptic activity as measured by it's antagonism of d-amphetamine induced lethality in grouped mice(GAL) when administered perorally; 2.4-5.6; assay type: functional; conditions: po

## COc1ccc2c(c1)Oc1cscc1C(N1CCN(C)CC1)=N2
Mus musculus [1]
  MED: inactive
Mus musculus [2]
  ED50: inactive

## CN1CCN(C2=Nc3ccccc3Oc3c2csc3Cl)CC1
Rattus norvegicus [3]
  MDD50: <50 mg/kg
Mus musculus [4]
  ED50: 2.4 mg/kg
Mus musculus [5]
  minimal effective dose: 12.5 mg/kg

## CN1CCN(C2=Nc3cc(Cl)ccc3Nc3ccccc32)CC1 [CLOZAPINE]
Mus musculus [6]
  ED50: 4.2 mg/kg
Mus musculus [1]
  MED: inactive
Rattus norvegicus [3]
  MDD50: 21 mg/kg

## CN1CCN(C2=Nc3ccccc3Sc3cscc32)CC1
Rattus norvegicus [3]
  MDD50: <10 mg/kg
Mus musculus [7]
  ED50: 0.2 mg/kg
Mus musculus [8]
  MED: inactive

## CN1CCN(C2=Nc3cscc3Nc3ccccc32)CC1
Rattus norvegicus [3]
  MDD50: 15 mg/kg
Mus musculus [9]
  ED50: 3.2 mg/kg
Mus musculus [10]
  MED: inactive

## Cc1ccc2c(c1)N=C(N1CCN(CCO)CC1)c1cscc1O2
Rattus norvegicus [3]
  MDD50: 27.2 mg/kg
Mus musculus [11]
  ED50: inactive

## CN1CCN(C2=Nc3cscc3N(C)c3ccc(F)cc32)CC1
Mus musculus [2]
  ED50: inactive
Mus musculus [5]
  minimal effective dose: 6.25 mg/kg

## OCCN1CCN(C2=Nc3ccccc3Oc3c2csc3Cl)CC1
Rattus norvegicus [12]
  MDD50: inactive
Mus musculus [1]
  MED: inactive
Mus musculus [9]
  ED50: < 10 mg/kg

## COc1ccc2c(c1)N=C(N1CCN(C)CC1)c1cscc1O2
Mus musculus [2]
  ED50: inactive

## CN1CCN(C2=Nc3ccccc3Sc3c2csc3Cl)CC1
Mus musculus [5]
  minimal effective dose: 1.6 mg/kg
Mus musculus [13]
  ED50: inactive

## CN1CCN(C2=Nc3cc(Cl)ccc3Oc3cscc32)CC1
Mus musculus [1]
  MED: inactive
Rattus norvegicus [3]
  MDD50: 9.6 mg/kg
Mus musculus [14]
  ED50: 1.6 mg/kg

## Cc1ccc2c(c1)Oc1cscc1C(N1CCN(CCO)CC1)=N2
Mus musculus [1]
  MED: inactive
Rattus norvegicus [3]
  MDD50: 37 mg/kg

## CN1CCN(C2=Nc3cc(Cl)ccc3Sc3cscc32)CC1
Mus musculus [1]
  MED: inactive
Mus musculus [2]
  ED50: inactive

## CN1CCN(C2=Nc3ccccc3Oc3ccc(Cl)cc32)CC1 [LOXAPINE]
Mus musculus [1]
  MED: inactive
Mus musculus [15]
  ED50: 0.14 mg/kg
Rattus norvegicus [3]
  MDD50: 0.6 mg/kg

## OCCN1CCN(C2=Nc3cc(Cl)ccc3Oc3cscc32)CC1
Mus musculus [1]
  MED: inactive
Rattus norvegicus [3]
  MDD50: 19.2 mg/kg
Mus musculus [16]
  ED50: 2 mg/kg

## CCN1CCN(C2=Nc3cc(Cl)ccc3Oc3cscc32)CC1
Mus musculus [1]
  MED: inactive
Mus musculus [17]
  ED50: 6.8 mg/kg
Rattus norvegicus [3]
  MDD50: <50 mg/kg

## Cc1ccc2c(c1)Oc1cscc1C(N1CCN(C)CC1)=N2
Mus musculus [11]
  ED50: inactive
Mus musculus [18]
  MED: inactive

## CN1CCN(C2=Nc3ccccc3Oc3cscc32)CC1
Rattus norvegicus [3]
  MDD50: 1.3 mg/kg
Mus musculus [9]
  ED50: 1.4 mg/kg
Mus musculus [8]
  MED: inactive

## CN1CCN(C2=Nc3cc(Br)ccc3Oc3cscc32)CC1
Mus musculus [19]
  ED50: 3.1 mg/kg
Mus musculus [1]
  MED: inactive
Rattus norvegicus [3]
  MDD50: 16.4 mg/kg

## COc1ccc2c(c1)N=C(N1CCN(CCO)CC1)c1cscc1O2
Mus musculus [1]
  MED: inactive
Mus musculus [2]
  ED50: inactive

## CN1CCN(C2=Nc3cscc3N(C)c3ccc(Cl)cc32)CC1
Rattus norvegicus [3]
  MDD50: 4.1 mg/kg
Mus musculus [5]
  minimal effective dose: 1.56 mg/kg
Mus musculus [11]
  ED50: inactive

## Cc1cc2c(cc1C)Sc1cscc1C(N1CCN(C)CC1)=N2
Mus musculus [1]
  MED: inactive
Mus musculus [2]
  ED50: inactive

## CN1CCN(C2=Nc3cscc3Nc3ccc(F)cc32)CC1
Mus musculus [1]
  MED: inactive
Mus musculus [20]
  ED50: 17.5 mg/kg

## Cc1cccc2c1N=C(N1CCN(CCO)CC1)c1cscc1O2
Mus musculus [11]
  ED50: inactive

## CN1CCN(C2=Nc3cscc3N(C)c3ccccc32)CC1
Rattus norvegicus [3]
  MDD50: 51 mg/kg
Mus musculus [9]
  ED50: 6.5 mg/kg
Mus musculus [5]
  minimal effective dose: 7.6 mg/kg

## CCN1CCN(C2=Nc3cc(C)ccc3Oc3cscc32)CC1
Rattus norvegicus [3]
  MDD50: <50 mg/kg
Mus musculus [21]
  ED50: 3.9 mg/kg
Mus musculus [18]
  MED: inactive

## OCCN1CCN(C2=Nc3cc(Br)ccc3Oc3cscc32)CC1
Mus musculus [1]
  MED: inactive
Mus musculus [9]
  ED50: < 2.5 mg/kg

## CN1CCN(C2=Nc3cscc3Nc3ccc(Cl)cc32)CC1
Mus musculus [1]
  MED: inactive
Mus musculus [9]
  ED50: ≤ 5 mg/kg

## CCN1CCN(C2=Nc3ccccc3Oc3cscc32)CC1
Mus musculus [1]
  MED: inactive
Rattus norvegicus [3]
  MDD50: 1.66 mg/kg
Mus musculus [22]
  ED50: 1.4 mg/kg

## OCCN1CCN(C2=Nc3ccccc3Oc3cscc32)CC1
Mus musculus [1]
  MED: inactive
Rattus norvegicus [3]
  MDD50: 5.4 mg/kg
Mus musculus [9]
  ED50: < 10 mg/kg

## OCCN1CCN(C2=Nc3ccccc3Sc3cscc32)CC1
Mus musculus [1]
  MED: inactive
Rattus norvegicus [3]
  MDD50: <10 mg/kg
Mus musculus [9]
  ED50: 0.2 mg/kg

## Cc1cccc2c1N=C(N1CCN(C)CC1)c1cscc1O2
Mus musculus [23]
  ED50: 1.2 mg/kg
Mus musculus [1]
  MED: inactive
Rattus norvegicus [3]
  MDD50: >50 mg/kg

## Cc1ccc2c(c1)N=C(N1CCN(C)CC1)c1cscc1O2
Rattus norvegicus [3]
  MDD50: 5.96 mg/kg
Mus musculus [24]
  ED50: 3.6 mg/kg
Mus musculus [18]
  MED: inactive

## CN(C)CCCN1c2ccccc2CCc2ccccc21 [IMIPRAMINE]
Rattus norvegicus [3]
  MDD50: >20 mg/kg
Mus musculus [9]
  ED50: > 50 mg/kg
Mus musculus [5]
  minimal effective dose: 5 mg/kg
